MT1-MMP act inh: blockers of MT1-MMP proenzyme processing, primary screen, HT1080 RFP-PRO-GFP cells, GFP/RFP fluorescence | GFP/RFP ratio fluorescence, overnight; percent of plate control window, DMSO zero | GFP/RFP ratio change, % at 20 µM | 0.061% of 360,000 active;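 active means GFP/RFP ratio change of at least 30% with cell ATP level not reduced by more than half and red fluorescence within 50% of control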
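system = RFP-PRO-GFP reporter HT1080 cells | dosing = 20 µM single dose, 1% DMSO | timing = overnight cell settling, then overnight compound exposure, 37 °C, 5% CO2 | read-out basis = GFP/RFP fluorescence ratio | controls = DMSO and RFP-L50D-GFP cell wells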
Tb MetRS inh: T. brucei MetRS inhibitors, primary screen, biochemical, luminescence; AID 624268, 2012; 0.4% of 360,000 active; inhibition, % at 11.9 µM; purified T. brucei MetRS, ATP depletion, Kinase-Glo luminescence;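 active means inhibition above a per-plate cutoff of the control wells' mean inhibition plus 3 SD, cut at about 5.5% in these data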;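 further: 0% = DMSO wells median and 100% = median of wells with control inhibitor compound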
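Test system: purified T. brucei MetRS enzyme. Also added: ATP, methionine and E. coli bulk tRNA substrates. Compound: 11.9 µM single point. Schedule: 15 min enzyme-compound preincubation, 2 h reaction, 10 min detection, 25 °C. Signal: luciferase luminescence of residual ATP, Kinase-Glo. Evaluation: percent inhibition versus plate control medians. Controls: DMSO wells, low control.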
GC-A act: GC-A stimulated cGMP production enhancers – HEK293 GC-A cells, cGMP TR-FRET, EC30 ANP, primary screen. Atrial natriuretic peptide receptor 1 (Homo sapiens), P16066. activation, % at 10 µM. AID 1671463, 2021. 0.14% of 370,000 active. 0% at EC30 ANP, 100% saturating ANP; in the data active means activation above about 40%
Target sequence (P16066 whole entry, looked up): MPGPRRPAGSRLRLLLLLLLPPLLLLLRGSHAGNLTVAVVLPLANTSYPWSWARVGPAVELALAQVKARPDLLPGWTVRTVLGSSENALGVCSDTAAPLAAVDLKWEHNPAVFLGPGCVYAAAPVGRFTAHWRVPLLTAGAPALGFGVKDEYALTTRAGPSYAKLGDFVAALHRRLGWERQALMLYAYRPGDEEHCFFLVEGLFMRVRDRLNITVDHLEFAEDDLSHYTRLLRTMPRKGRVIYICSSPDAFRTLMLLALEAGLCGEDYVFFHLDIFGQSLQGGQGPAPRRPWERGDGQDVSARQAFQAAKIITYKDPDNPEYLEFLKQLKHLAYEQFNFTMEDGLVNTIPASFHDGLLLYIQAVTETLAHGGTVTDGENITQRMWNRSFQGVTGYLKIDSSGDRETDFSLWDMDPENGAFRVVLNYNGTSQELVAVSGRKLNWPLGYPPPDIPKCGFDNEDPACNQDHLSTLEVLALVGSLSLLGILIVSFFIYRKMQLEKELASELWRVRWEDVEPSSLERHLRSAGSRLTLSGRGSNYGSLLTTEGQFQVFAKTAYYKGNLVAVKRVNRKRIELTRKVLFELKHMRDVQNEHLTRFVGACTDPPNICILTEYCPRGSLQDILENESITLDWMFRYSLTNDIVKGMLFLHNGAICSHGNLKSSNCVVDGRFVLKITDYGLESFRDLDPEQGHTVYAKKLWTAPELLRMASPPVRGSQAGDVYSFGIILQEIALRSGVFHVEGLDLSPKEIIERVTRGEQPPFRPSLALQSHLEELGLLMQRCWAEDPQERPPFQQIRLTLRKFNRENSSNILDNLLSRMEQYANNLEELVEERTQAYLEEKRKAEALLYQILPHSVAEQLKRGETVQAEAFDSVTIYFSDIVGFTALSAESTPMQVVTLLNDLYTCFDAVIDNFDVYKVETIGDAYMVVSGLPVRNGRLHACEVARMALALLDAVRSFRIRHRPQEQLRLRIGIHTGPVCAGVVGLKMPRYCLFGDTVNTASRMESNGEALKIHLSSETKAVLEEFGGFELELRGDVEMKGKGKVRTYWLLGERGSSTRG
GC-B act: human GC-B receptor activators, primary screen, HEK293 GC-B cells, cGMP TR-FRET, EC30 CNP. 0% at EC30 CNP, 100% saturating CNP. activation, % at 10 µM. 0.11% of 370,000 active;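 active means activation at 10 µM reaching about 35% in either raw or pattern-adjusted values, limit read from the data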
SKN-1 inh: suppressors of acrylamide-induced Pgst-4::GFP reporter in worms, primary screen, SKN-1 inhibitor project, whole organism, uHTS, GFP/RFP fluorescence ratio, strain VP596; C. elegans VP596 Pgst-4::GFP/RFP ratio, 24 h; inhibition, % at 21.8 µM; 0.49% of 360,000 active; AID 624304, 2012;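 active means interference check ratio from 0.5 to 1.5 plus GFP to RFP signal ratio inhibition reaching or exceeding a fixed threshold, cut at about 30% in these data, passing the limit was not always enough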
Bfl-1 A1 inh: caspase 3/7 activation in MEF A1-2A-BIM cells, primary screen, A1 inhibitor project, cell-based, luminescence, HTS; caspase activation, % (concentration not given with the values); Caspase-Glo 3/7 luminescence, 3 h; percent of clofoctol response, vehicle zero; 0.066% of 330,000 active; AID 2462, 2010;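 active means over half of replicate activation scores above 10%, or exactly half above 10 with the replicate mean above 10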
TbMetRS confirm: T. brucei MetRS inhibitors, confirmation, biochemical, luminescence; shares compounds with Tb MetRS inh; T. brucei MetRS enzyme, luminescence (ATP depletion); inhibition, % at 11.9 µM; 93% of 1,400 active; in the data active means inhibition above about 7%
Jurkat cytotox: Jurkat T cell cytotoxicity, cytotoxicity control for T. brucei MetRS inhibitor project, luminescence, high throughput | shares compounds with Tb MetRS inh | Jurkat cells viability, ATP luminescence | inhibition, % at 8.3 µM | 12% of 1,400 active | AID 624413, 2012; in the data active means inhibition above about 15%;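 further: 0% = vehicle and 100% = reference inhibitor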
Tb MetRS inh FP: T. brucei MetRS inhibitors, orthogonal assay for T. brucei MetRS inhibitor project, biochemical, fluorescence polarization | shares compounds with Tb MetRS inh | purified T. brucei MetRS | inhibition, % at 11.9 µM | 44% of 1,400 active; in the data active means inhibition above about 17%;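 further: 0% = vehicle wells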
Active calls of the source: *; x = no result given. Shown are actives, neighbours in structure and some others; about 1.1% of the full set was active somewhere.

SMILES	MT1-MMP act inh	Tb MetRS inh	GC-A act	GC-B act	SKN-1 inh	Bfl-1 A1 inh	TbMetRS confirm	Jurkat cytotox	Tb MetRS inh FP
N#CC1=C(N)Oc2cc(N)ccc2C1c1cc(Br)cs1 (stereo not drawn)	-86	43*	19	-4	-8	1	3	56*	11
CS(=O)(=O)N(CC(=O)Nc1ccc2c(c1)OCO2)c1ccc2c(c1)OCO2	3	0	0	0	22	-1	x	x	x
CC(C)C[C@H](NC(C)(C)C(=O)NC1CCCCC1)C(=O)NCC(c1ccccc1)c1ccccc1	x	x	-3	-4	x	x	x	x	x
CCCCNC(=O)C[C@@H]1C(=O)N(Cc2ccc(OC)cc2)/C2=C/CCCCC[C@@]21C(=O)OCC	x	x	2	6	x	x	x	x	x
N#CCC[C@H]1CC[C@]2(CCCN(S(=O)(=O)c3ccccc3)C2)O1	x	x	5	7	x	x	x	x	x
CC(C)OC(=O)CSc1nnc(-c2ccc(Cl)cc2Cl)o1	2	0	28	-1	-15	0	x	x	x
Brc1cnc2nc(SCc3nc4ccccc4[nH]3)[nH]c2c1	2	57*	-1	-10	25	0	85*	-2	65*
O=C(C(=O)N1CCN(c2cccc(Cl)c2)CC1)c1c[nH]c2ccccc12	-3	9.4*	-6	1	19	0	12*	0	7
CCOc1ccc(C(=O)Nc2cc(-c3nc4ccccc4[nH]3)ccc2Cl)cc1[N+](=O)[O-]	-11	7.7*	27	10	6	-2	14*	5	15
Cc1cc2cc(CNC(=O)c3ccc(S(=O)(=O)N4CCOCC4)cc3)ccc2n1C	35	0	2	1	45	1	x	x	x
C[C@H]1C=C(C(=O)NCc2nc3ccccc3[nH]2)O[C@@H](OCCCCO)C1	-5	14*	1	-1	-3	0	54*	0	27*
CC(=O)CC[C@H]1CC[C@]2(CCCN(S(=O)(=O)c3ccccc3)C2)O1	x	x	1	7	x	x	x	x	x
CSCC[C@H](NC(=O)COc1ccc(Cl)cc1Cl)c1nc2ccccc2[nH]1	-1	12*	-11	-3	13	1	24*	5	11
CCOC(=O)C1(C(C)(C)CC)CC(CSc2nc3ccccc3[nH]2)OC1=O (stereo not drawn)	8	5.7*	-4	-7	9	0	15*	8	8
O=C(NC1CCCCN(Cc2ccc(Cl)cc2)C1=O)c1ccc(-c2ccccc2)cc1 (stereo not drawn)	x	x	1	0	x	x	x	x	x
Cn1c(SCC(=O)Nc2ccc3cn[nH]c3c2)nnc1-c1cnccn1	2	7.8*	3	-8	11	0	14*	-4	9
COc1ccc(OC)c(S(=O)(=O)N2CCCCC2C(=O)N2CCN(CCO)CC2)c1 (stereo not drawn)	x	x	3	-6	x	x	x	x	x
Oc1ccc(-c2cnc3ccccc3n2)cc1	x	1	-2	-8	-7	-7	x	x	x
CCN(CC)S(=O)(=O)c1ccc(N2CCOCC2)c(NCC(=O)Nc2ccc(F)cc2)c1	3	22*	-1	-3	-3	1	33*	1	15
Cc1cc2nc(-c3ccc(SCC(=O)Nc4ccc5c(c4)OCCO5)nc3)[nH]c2cc1C	2	0	x	x	15	-4	x	x	x
COc1ccc(Cl)cc1-c1cc(C(=O)NCc2ccc(C(F)(F)F)cc2)[nH]n1	-5	0	17	7	4	x	x	x	x
C[C@H](CO)N1C[C@H](C)[C@@H](CN(C)S(=O)(=O)c2cccs2)Oc2c(NC(=O)Nc3ccccc3)cccc2C1=O	-5	20*	-1	8	14	1	53*	-4	25*
O=C(Cc1ccccc1)NC1CCCc2c1cnn2-c1ccc(F)cc1F (stereo not drawn)	x	x	1	2	x	x	x	x	x
CCOC(=O)C1=C(C)OC(=Cc2ccccc2)C1=O	-13	0	-2	1	20	x	x	x	x
CC(C)Cc1nnc(NC(=O)CC(C)c2ccccc2)s1 (stereo not drawn)	0	-1	1	4	9	1	x	x	x
SMILES	MT1-MMP act inh	Tb MetRS inh	GC-A act	GC-B act	SKN-1 inh	Bfl-1 A1 inh	TbMetRS confirm	Jurkat cytotox	Tb MetRS inh FP
COc1ccc(NC(=O)C(NC(C)=O)C(=O)Nc2ccc(F)cc2)cc1 (stereo not drawn)	4	9.6*	4	-1	-14	0	19*	-6	0
Clc1ccc2[nH]c3c(c2c1)CCc1cn[nH]c1-3	8	32*	4	-10	32	1	28*	5	100*
N#CCc1ccc(OC[C@@H](O)CN2CCC(C(O)(c3ccccc3)c3ccccc3)CC2)cc1	x	x	-17	-8	x	x	x	x	x
Cc1ccccc1NC(=O)OC1CCC12CCC(c1ccccc1)CC2 (stereo not drawn)	x	x	3	-8	x	x	x	x	x
O=C(COC(=O)C1CCN(c2ccc(C(F)(F)F)cn2)CC1)Nc1cccc(F)c1	9	6.0*	0	-8	-6	-1	19*	0	6
COc1cccc(NC(=O)CN(C)C(=O)c2ccc(-n3cncn3)c([N+](=O)[O-])c2)c1	3	1	4	-3	-7	1	x	x	x
O=C(CN(Cc1ccccc1)C1=NCCS1)c1ccc(Cl)cc1	-3	25*	-4	-9	3	1	42*	13	23*
